This is an account of results in ChEMBL document CHEMBL1145983, “Novel indolyl aryl sulfones active against HIV-1 carrying NNRTI resistance mutations: synthesis and SAR studies” (J Med Chem, 2003).

Assay [1] has as its system Human immunodeficiency virus 1. The experiment in a line: Selectivity ratio of CC50/EC50. The assay is classed as functional. In short, it runs like this: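 Ratio of CC50 (MTT viability of mock-infected MT-4 cells) to EC50 (MTT-based 50% protection of HIV-1-infected MT-4 cells from cytopathicity), both determined in parallel.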
For assay [2], the system named is C8166. Put plainly: Anti-HIV activity to reduce the amount of p24 in WT IIIB infected C8166 cells. Conditions: Homo sapiens. The assay is classed as functional, cell-based. In short, it runs like this:
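HIV-1 IIIB came from supernatants of persistently infected H9/IIIB cells; stock 4.5 × 10^6 CCID50/mL. Acutely infected C8166 cells (1 × 10^4/well) were incubated at 37 °C with or without compound dilutions. p24 was measured by immunoenzymatic kit. Value is the concentration reducing p24 by 90%; mean of three experiments.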

The subject of assay [3] is Human immunodeficiency virus 1. Put plainly: Anti-HIV activity protecting MT-4 cells from HIV-1 induced cytopathogenicity. The format is functional, organism-based. The following applies: Human immunodeficiency virus 1, MT4.
Assay [4] relates to MT-4 (Homo sapiens). The experiment in a line: Anti-HIV activity to protect MT-4 cells from cytopathogenicity induced by HIV-1 K103N-Y181C (MTT method). In general terms: Cytopathic effects are the visible damage that an infection or toxin causes in cultured cells.
Assay [5] has as its system MT4. The experiment in a line: Cytotoxicity, reducing the vaiability of mock-infected cells. The assay is classed as functional. The following applies: Homo sapiens.
The test system of assay [6] is C8166. The experiment in a line: Anti-HIV activity to reduce the amount of p24 in C8166 cells infected with efavirenz resistance strain K103R, V179D, and P225H. The format is functional, cell-based, Homo sapiens. The procedure, abridged: (§1)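 Efavirenz-resistant K103R-V179D-P225H virus came from IIIB passaged in C8166 cells with efavirenz (up to 2 µM); stock 3.0 × 10^5 CCID50/mL. Acutely infected C8166 cells (1 × 10^4/well) were incubated at 37 °C with or without compound dilutions. p24 was measured by immunoenzymatic kit. Value is the concentration giving 90% p24 reduction; mean of three experiments.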

Assay [7] deals with MT4. The experiment in a line: Anti-HIV activity to protect MT-4 cells from HIV-1 induced cytopathogenicity by MTT method Y181C. The assay is classed as functional, cell-based. The following applies: Homo sapiens. The procedure, abridged:
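Acutely infected MT-4 cells (1 × 10^4/well) exposed to serial compound dilutions, then HIV-1 (wt IIIB from H9/IIIB supernatant, or Y181C mutant NIH N119) at inoculum giving full cytopathicity by day 4; 37 °C incubation; viability read by MTT. EC50 = µM giving 50% protection from virus-induced cytopathicity; mean ± SE of three experiments.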

Assay [8] has as its system MT-4 (Homo sapiens). Put plainly: Anti-HIV activity to protect MT-4 cells from cytopathogenicity induced by HIV-1 K103N-Y181C (MTT method). This is another data set of the same source.
Assay [9] concerns the target Human immunodeficiency virus type 1 reverse transcriptase (Human immunodeficiency virus 1, UniProt Q72547). Put plainly: Activity to inhibit HIV-1 Reverse transcriptase activity in WT IIIB. The procedure, abridged:
(§2)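 Purified recombinant RT (wt or K103N mutant) assayed for RNA-dependent DNA polymerase activity. Buffer: 50 mM Tris-HCl pH 7.8, 80 mM KCl, 6 mM MgCl2, 1 mM DTT, 0.1 mg/mL BSA. Template:primer was poly(rC)-oligo(dG)12-18 at 0.5 OD260 unit/mL, with [3H]dGTP. Incubated 30 min at 37 °C; acid-insoluble radioactivity counted on glass-fibre filters. IC50 reported as mean of two experiments.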

The target of assay [10] is Human immunodeficiency virus type 1 reverse transcriptase (Human immunodeficiency virus 1, UniProt Q72547, K103N). The experiment in a line: Activity to inhibit HIV-1 Reverse transcriptase activity in K103N. The procedure, abridged: as §2
Assay [11] concerns C8166. The experiment in a line: Anti-HIV activity to reduce the amount of p24 in C8166 cells infected with efavirenz resistance strain. The assay is classed as functional, cell-based. The following applies: Homo sapiens. The procedure, abridged:
as §1

SMILES strings stand for the structures.

`Cc1cccc(S(=O)(=O)c2c(C(N)=O)[nH]c3ccc(Cl)cc23)c1`: in [1], the Selectivity index was above 200000. In addition, the 90% effect concentration (EC90) in the assay on C8166 [2] stood at 5 nM; with C8166 [6] it was 260 nM. In addition, the results for the EC50 (in assay [3]; in the assay with MT-4 (Homo sapiens) [4]; in the assay on MT4 [7]) were 1 nM, 7000 nM and 6 nM, respectively. The compound also gave a CC50 with MT4 [5] above 200000 nM.
As for `Cc1ccccc1S(=O)(=O)c1c(C(N)=O)[nH]c2ccc(Cl)cc12`, the Selectivity index in assay [1] is reported as above 200000. Besides, the EC90 in the assay with C8166 [2] was determined as 5 nM; with C8166 [6] it was 2600 nM. In addition, the EC50 amounted to 1 nM in assay [3] and 10000 nM in the assay on MT-4 (Homo sapiens) [4]. In the assay with MT4 [5], this compound came in with a CC50 above 200000 nM.
Consider `Cc1ccc(S(=O)(=O)c2c(C(=O)NN)[nH]c3ccc(Cl)cc23)cc1`, for which, in assay [1], the Selectivity index is above 4000. Besides, the EC50 in [3] was 50 nM. In addition, in the assay on MT4 [5], the CC50 was above 200000 nM.
Regarding `Cc1ccc(S(=O)(=O)c2c(C(N)=O)[nH]c3ccc(Cl)cc23)cc1`, in [1], the Selectivity index is recorded as above 66667. Moreover, the 90% effect level with C8166 [2] (EC90) was put at 10 nM. Also, the EC50 was above 100000 nM in the assay on MT-4 (Homo sapiens) [8], 3 nM in assay [3] and 20 nM with MT4 [7]. For the same compound, the IC50 in assay [9] was 72 nM; in assay [10], above 5000 nM. This compound also showed a 50% cytotoxic concentration (CC50) in the assay on MT4 [5] above 200000 nM.
With `NC(=O)c1[nH]c2ccc(Cl)cc2c1S(=O)(=O)c1ccc(Cl)cc1`, the Selectivity index in assay [1] is on record as above 18182. Besides, a half-maximal response in assay [3] (EC50) required 11 nM. In the assay on MT4 [5], the CC50 was above 200000 nM.
On to `Cc1ccc(S(=O)(=O)c2c(C(N)=O)[nH]c3ccc(Cl)cc23)c(C)c1`, for which, in assay [1], the Selectivity index was found to be 9250. Besides, the EC50 in the assay on MT-4 (Homo sapiens) [8] came out at 10000 nM; in assay [3], 4 nM. The same compound registered a half-maximal cytotoxic concentration (CC50) in the assay with MT4 [5] of 37000 nM.
With `NC(=O)c1[nH]c2ccc(Cl)cc2c1Sc1ccc(Cl)cc1`, the Selectivity index in [1] was 4. The same compound came in with a 50% effective concentration (EC50) in assay [3] of 3100 nM. In addition, in the assay on MT4 [5], the half-maximal cytotoxic concentration (CC50) was 13000 nM.
Regarding `NC(=O)c1[nH]c2ccc(Cl)cc2c1Sc1ccc(F)cc1`, in assay [1], the Selectivity index turned out to be 9. This compound also had a half-maximal effective concentration (EC50) in assay [3] of 1400 nM. Also, the CC50 in the assay with MT4 [5] amounted to 13000 nM.
On the same counts, the results for `Cc1cc(C)cc(Sc2c(C(N)=O)[nH]c3ccc(Cl)cc23)c1` are 117, 6 nM and 700 nM.
`NC(=O)c1[nH]c2ccccc2c1Sc1cc(Cl)ccc1N`: the Selectivity index in [1] came out at 2.2. Further, in assay [3], it took 9000 nM to reach a half-maximal effect (EC50). For the same compound, in the assay with MT4 [5], the 50% cytotoxic concentration (CC50) was 20000 nM.
On the same counts, the results for `NNC(=O)c1[nH]c2ccc(Cl)cc2c1Sc1ccc(Cl)cc1` are 3, 10000 nM and 30000 nM.
Turning to `Cc1cc(C)cc(S(=O)(=O)c2c(C(=O)NN)[nH]c3ccc(Cl)cc23)c1`, in assay [1], the Selectivity index is given as above 2000. A half-maximal response in [3] (EC50) required 100 nM. In the assay with MT4 [5], this compound returned a cytotoxic concentration (CC50) above 200000 nM.
As for `Cc1cc(C)cc(S(=O)(=O)c2c(C(N)=O)[nH]c3ccc(Cl)cc23)c1`, the Selectivity index in assay [1] came out at 3750. Besides, in the assay on C8166 [2], the concentration for an effect of 90% (EC90) was found to be 2 nM. For the same compound, the EC50 was found to be 650 nM in the assay with MT-4 (Homo sapiens) [8] and 4 nM in [3]. The results for the IC50 in [9] and in assay [10] were 31 nM and above 5000 nM, respectively. Further, in the assay with MT4 [5], the half-maximal cytotoxic concentration (CC50) was 15000 nM.
`CCOC(=O)c1cc2cc(Cl)ccc2n1S(=O)(=O)c1cc(Cl)ccc1N`: the Selectivity index in assay [1] worked out at 4.7. Besides, a half-maximal effect in assay [3] (EC50) was put at 8300 nM. For the same compound, it took 39000 nM to reach half-maximal cytotoxicity in the assay on MT4 [5] (CC50).
On the same counts, the results for `NNC(=O)c1[nH]c2ccc(Cl)cc2c1S(=O)(=O)c1ccc(Cl)cc1` are above 1000, 200 nM and above 200000 nM.
Regarding `NC(=O)c1cc2cc(Cl)ccc2n1S(=O)(=O)c1ccccc1`, the Selectivity index in assay [1] is given as above 3. The same compound returned an EC50 in assay [3] of 66000 nM. The CC50 in the assay with MT4 [5] is above 200000 nM.
On the same counts, the results for `NC(=O)c1[nH]c2ccc(Cl)cc2c1S(=O)(=O)c1c(Cl)cccc1Cl` are 400, 100 nM and 40000 nM.
With `NC(=O)c1[nH]c2ccc(Cl)cc2c1S(=O)(=O)c1cc(Cl)ccc1N`, the Selectivity index in assay [1] came out at 115. In assay [3], this compound displayed an EC50 of 40 nM. In the assay on MT4 [5], the cytotoxic concentration (CC50) turned out to be 4600 nM.
On the same counts, the results for `Cc1ccccc1Sc1c(C(N)=O)[nH]c2ccc(Cl)cc12` are 87, 300 nM and 26000 nM.
On the same counts, the results for `CCOC(=O)c1[nH]c2ccc(Cl)cc2c1Sc1cc(Cl)ccc1N` are above 80, 2500 nM and above 200000 nM.
`NNC(=O)c1[nH]c2ccc(Cl)cc2c1Sc1ccc(F)cc1`: in [1], the Selectivity index turned out to be 13. The compound further had an EC50 in assay [3] of 5000 nM. In the assay on MT4 [5], this compound yielded a 50% cytotoxic concentration (CC50) of 66000 nM.
On the same counts, the results for `NC(=O)c1[nH]c2ccc(Cl)cc2c1Sc1cc(Cl)ccc1N` are 20, 1600 nM and 33000 nM.
In the case of `NC(=O)c1[nH]c2ccccc2c1S(=O)(=O)c1ccccc1`, in assay [1], the Selectivity index is above 1110. For the same compound, it took 180 nM to reach a half-maximal effect in assay [3] (EC50). Moreover, the CC50 in the assay on MT4 [5] was above 200000 nM.
For the compound `NC(=O)c1[nH]c2ccc(Cl)cc2c1S(=O)(=O)c1ccccc1` [L-737126], the Selectivity index in [1] is recorded as 45000. Moreover, the figures for the EC90 with C8166 [2] and with C8166 [11] were 7 nM and 900 nM, respectively. For the same compound, in assay [3], the concentration giving a half-maximal response (EC50) was 1 nM. The half-inhibitory concentration (IC50) in [9] is 25 nM; in [10] it was above 5000 nM. In the assay with MT4 [5], this compound showed a CC50 of 45000 nM.

One may read the EC90 as the concentration needed for an effect of 90%. Higher therefore signals weaker potency. In general, EC50 refers to the concentration needed to bring the measured effect to its halfway point. High values mean a less potent agent, low ones a more potent agent. One may read the CC50 as the concentration giving 50% cytotoxicity. The term IC50 denotes the concentration at which inhibition is half-maximal. A higher IC50 goes with lower potency.
